Data taken from ChEMBL document CHEMBL1145910, “5,6,7-trisubstituted 4-aminopyrido[2,3-d]pyrimidines as novel inhibitors of adenosine kinase” (J Med Chem, 2003).

Key:
[1] = molecular target: Adenosine kinase (Homo sapiens, UniProt P55263); assay: Inhibition of adenosine kinase activity in IMR-32 human neuroblastoma cells; format: cell-based
[2] = molecular target: Adenosine kinase (Rattus norvegicus, UniProt Q64640); assay: Inhibition adenosine kinase activity in rat brain in vitro; format: tissue-based
Chain of Adenosine kinase (Rattus norvegicus, UniProt Q64640) (Q64640 whole entry): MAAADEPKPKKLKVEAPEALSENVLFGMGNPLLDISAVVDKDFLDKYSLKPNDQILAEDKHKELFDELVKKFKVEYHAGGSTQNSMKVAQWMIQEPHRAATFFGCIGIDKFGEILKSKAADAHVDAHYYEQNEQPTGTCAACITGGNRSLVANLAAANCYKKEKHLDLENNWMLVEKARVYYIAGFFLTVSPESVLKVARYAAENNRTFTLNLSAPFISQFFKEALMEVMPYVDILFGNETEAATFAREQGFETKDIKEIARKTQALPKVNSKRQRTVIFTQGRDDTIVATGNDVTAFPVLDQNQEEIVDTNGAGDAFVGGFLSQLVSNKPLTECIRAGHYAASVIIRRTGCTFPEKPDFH

[3] = system: Rattus norvegicus; assay: Reduction in formalin induced nociception after 10 umol/kg intraperitoneal administration
[4] = system: Mus musculus; assay: Percent maximal protective effect for hotplate analgesia in mice after 30 umol/kg intraperitoneal administration; format: functional
Outline: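 Mice (n = 6-8 per group) tested on 55 °C hotplate 30 min after intraperitoneal dosing. %MPE = (postdrug latency − vehicle latency)/(cutoff latency − vehicle latency) × 100, cutoff 180 s; significance versus vehicle-treated mice at p < 0.05.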

Chain of Adenosine kinase (Homo sapiens, UniProt P55263) (P55263 whole entry): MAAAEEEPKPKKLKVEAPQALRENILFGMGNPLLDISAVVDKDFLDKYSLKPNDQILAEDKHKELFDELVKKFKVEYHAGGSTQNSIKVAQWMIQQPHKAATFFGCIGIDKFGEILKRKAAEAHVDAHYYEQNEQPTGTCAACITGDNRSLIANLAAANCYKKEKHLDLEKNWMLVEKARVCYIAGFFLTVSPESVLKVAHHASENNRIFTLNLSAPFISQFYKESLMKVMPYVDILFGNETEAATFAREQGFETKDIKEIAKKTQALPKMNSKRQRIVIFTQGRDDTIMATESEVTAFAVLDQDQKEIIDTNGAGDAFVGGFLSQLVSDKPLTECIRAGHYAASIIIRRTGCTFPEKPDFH

IC50 [1]	IC50 [2]	SMILES	Max protective effect [3]	Max protective effect [4]
> 1000 nM	400 nM	CC(C)c1c(-c2ccc(N3CCOCC3)nc2)nc2ncnc(N)c2c1-c1cccc(Br)c1	–	–
> 1000 nM	300 nM	CN(C)c1ccc(-c2nc3ncnc(N)c3c(-c3cccc(Br)c3)c2C2CCCCC2)cn1	–	–
288 nM	0.25 nM	Cc1ccc(-c2c(-c3cccs3)nc3ncnc(N)c3c2-c2ccc(C)c(F)c2)cc1F	–	–
25 nM	0.43 nM	COc1ccc(-c2c(-c3cccs3)nc3ncnc(N)c3c2-c2cc(Br)cs2)cc1OC	–	–
1500 nM	350 nM	CN(C)c1ccc(-c2nc3ncnc(N)c3cc2-c2ccccc2)cc1	–	–
> 1000 nM	6.7 nM	CC(C)c1ccc(-c2c(-c3ccc(N(C)C)cc3)nc3ncnc(N)c3c2-c2ccc(C(C)C)cc2)cc1	–	–
197 nM	5 nM	Nc1ncnc2nc(-c3ccc(N4CCOCC4)nc3)c(-c3ccc(F)cc3)c(-c3cccc(Br)c3)c12	–	–
53 nM	3.2 nM	CN(C)c1ccc(-c2nc3ncnc(N)c3c(-c3ccccc3)c2-c2ccccc2)cn1	38%	50%
22000 nM	410 nM	Clc1ccc(-c2cnc3c(N4CCOCC4)ncnc3n2)cc1	–	–
155 nM	4 nM	Nc1ncnc2nc(-c3ccc(N4CCOCC4)nc3)c(-c3ccccc3)c(-c3cccc(Br)c3)c12	–	–
625 nM	60 nM	CN(C)c1ccc(-c2nc3ncnc(N)c3c(-c3cc(Br)cs3)c2C2CC2)cn1	–	–
350 nM	3.1 nM	COc1ccc(-c2c(-c3ccc(N(C)C)cc3)nc3ncnc(N)c3c2-c2cccc(Br)c2)cc1OC	–	–
163 nM	3 nM	COC(=O)Cc1c(-c2cccs2)nc2ncnc(N)c2c1-c1cccc(Br)c1	–	–
49 nM	0.55 nM	Nc1ncnc2nc(-c3cccs3)c(-c3ccccc3)c(-c3ccccc3)c12	–	–
250 nM	16 nM	CN(C)c1ccc(-c2nc3ncnc(N)c3c(-c3ccccc3)c2-c2ccccc2)cc1	–	77%
367 nM	0.98 nM	COCCN(C)c1ccc(-c2nc3ncnc(N)c3c(-c3cc(Br)cs3)c2-c2ccc(OC)c(OC)c2)cc1	–	–
130 nM	37 nM	CN(C)c1ccc(-c2c(-c3ccc(N4CCOCC4)nc3)nc3ncnc(N)c3c2-c2cccc(Cl)c2)cc1	–	–
130 nM	5 nM	CN(C)c1ccc(-c2nc3ncnc(N)c3c(-c3cccc(Cl)c3)c2-c2ccccc2)cn1	39%	56%
625 nM	55 nM	CCCCCc1c(-c2ccc(N(C)C)nc2)nc2ncnc(N)c2c1-c1cccc(Br)c1	–	–
450 nM	63 nM	Nc1ncnc2nc(-c3ccc(N4CCOCC4)nc3)c(Cc3ccccc3)c(-c3cccc(Br)c3)c12	–	–
